Test results taken from ChEMBL document CHEMBL1132952, “2D QSAR modeling and preliminary database searching for dopamine transporter inhibitors using genetic algorithm variable selection of Molconn Z descriptors” (J Med Chem, 2000).

Experiments:
[1] = molecular target: Sodium-dependent dopamine transporter (Rattus norvegicus, UniProt P23977)
[2] = molecular target: Sodium-dependent dopamine transporter (Rattus norvegicus) (UniProt P23977); assay: Binding affinity to Dopamine transporter (DAT) using [3H]WIN-35428 at 1 uM
Procedure, shortened: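 Rat striatal membranes (male Sprague-Dawley, 200-225 g) in modified Krebs-HEPES buffer, pH 7.4. Each tube held 2.5 mg tissue (original wet weight) and 1.5 nM [3H]WIN 35,428. Membranes were preincubated 5 min with or without 1 μM test compound, in triplicate, then incubated 60 min on ice. Nonspecific binding was taken with 0.1 mM cocaine·HCl. Filtration through BSA-presoaked GF/B filters, scintillation counting.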

Sequence of Sodium-dependent dopamine transporter (Rattus norvegicus) (P23977 whole entry): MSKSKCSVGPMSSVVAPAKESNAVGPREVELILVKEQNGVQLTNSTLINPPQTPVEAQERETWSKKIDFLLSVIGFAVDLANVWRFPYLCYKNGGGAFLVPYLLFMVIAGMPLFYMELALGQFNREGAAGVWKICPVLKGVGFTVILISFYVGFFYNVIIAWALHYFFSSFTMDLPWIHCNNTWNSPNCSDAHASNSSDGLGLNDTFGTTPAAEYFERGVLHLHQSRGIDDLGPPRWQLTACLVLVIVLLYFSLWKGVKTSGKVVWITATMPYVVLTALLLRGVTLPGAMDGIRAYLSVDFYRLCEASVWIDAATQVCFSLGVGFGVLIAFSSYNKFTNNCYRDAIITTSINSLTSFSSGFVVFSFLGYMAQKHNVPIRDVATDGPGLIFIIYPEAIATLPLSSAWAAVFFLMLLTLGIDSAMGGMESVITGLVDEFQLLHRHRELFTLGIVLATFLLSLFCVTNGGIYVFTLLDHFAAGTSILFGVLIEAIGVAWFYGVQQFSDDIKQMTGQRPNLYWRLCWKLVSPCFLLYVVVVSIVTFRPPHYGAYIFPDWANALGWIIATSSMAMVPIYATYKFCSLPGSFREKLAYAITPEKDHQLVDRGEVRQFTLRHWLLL
Sequence of Sodium-dependent dopamine transporter (P23977 whole entry): as above

With `NC12CCC(c3ccccc3)(CC1)CC2` the Ki [1] was 83.2 nM.
For `CC(CN1CCCC1)OC(=O)C(c1ccccc1)C1C=CCC1` (stereo not given), the Specific binding [2] was 49.7%.
`CC(=O)[C@@H]1C2CCC(C[C@@H]1OC(=O)c1ccccc1)N2C` (stereo not given in full) gave a Ki [1] of 191 nM.
`CN1C2CCC1[C@@H](CCCc1ccccc1)[C@@H](c1ccccc1)C2` (stereo not given in full) was tested, and the Ki [1] was 16.2 nM.
With `COc1ccc(C(O[C@H]2C[C@H]3CC[C@@H](C2)N3C)c2ccccc2)cc1` (stereo not given in full) the Ki [1] was 79.4 nM.
In the case of `COC(=O)[C@@H]1C2CC[C@H](C[C@@H]1c1ccccc1)N2C`, the Ki [1] is reported as 87.1 nM.
Molecule `c1ccc2sc(C3(N4CCCCC4)CCCCC3)cc2c1` has a Ki [1] of 10 nM.
For `CN1CCC(OC(c2ccccc2)c2ccc(Cl)cc2)C1` (stereo not given), the Specific binding [2] was 8.43%.
For `COC(=O)CC(c1ccccc1)C1CCCCN1` (stereo not given), the Ki [1] was 186 nM.
In the case of `CC(C(OC(=O)C1c2ccccc2-c2ccccc21)c1ccccc1)N(C)C` (stereo not given), the Specific binding [2] is reported as 19%.
Work on `CN1C2CCC1[C@@H](CCC(=O)c1ccccc1)[C@@H](c1ccccc1)C2` (stereo not given in full) yielded a Ki [1] of 28.2 nM.
`COC(=O)C[C@@H]1C2C[C@H](Cc3ccccc3)C(C[C@@H]1Cc1ccccc1)N2C` (stereo not given in full) gave a Ki [1] of 3090 nM.
`CN1[C@@H]2CC[C@H]1C[C@@H](OC(c1ccccc1)c1cccc(C(F)(F)F)c1)C2` (stereo not given in full) was tested, and the Ki [1] was 191 nM.
With `CCCN1CCCC(c2ccc(O)cc2)C1` (stereo not given) the Ki [1] was 562 nM.
Molecule `O=C1c2ccccc2CC1CN1CCCCC1` (stereo not given) has a Specific binding [2] of 89.9%.
With `CN1C2CCC1[C@@H](CCCO)[C@@H](c1ccccc1)C2` (stereo not given in full) the Ki [1] was 11 nM.
With `COC(=O)C1C2CC[C@H](C[C@@H]1c1ccc(Cl)cc1)N2C` (stereo not given in full) the Ki [1] was 2 nM.
In the case of `COC(=O)/C=C/CC[C@@H]1C2CCC(C[C@@H]1c1ccccc1)N2C` (stereo not given in full), the Ki [1] is reported as 20 nM.
In the case of `COC(=O)[C@@H]1C2CC[C@H](C[C@@H]1c1ccc(C)cc1)N2C`, the Ki [1] is reported as 5.01 nM.
In the case of `CN1C2CCC1[C@@H](/C=C/CO)[C@@H](c1ccccc1)C2` (stereo not given in full), the Ki [1] is reported as 16.2 nM.
For `CC(C)OC(=O)[C@@H]1C2CC[C@H](C[C@@H]1c1ccc(I)cc1)N2C`, the Ki [1] was 3.98 nM.
With `COc1cc(NCCN(CC(C)C)CC(C)C)c2ncccc2c1` the Specific binding [2] was 81.6%.
For `CN1[C@@H]2CC[C@H]1C[C@@H](OC(c1ccccc1)c1ccc(Cl)c(Cl)c1)C2` (stereo not given in full), the Ki [1] was 21.4 nM.
Work on `CN1[C@@H]2CC[C@H]1C[C@@H](OC(c1ccccc1)c1ccccc1N)C2` (stereo not given in full) [AMINOBENZTROPINE] yielded a Ki [1] of 1860 nM.
`c1ccc2c(CN3CCOCC3)c[nH]c2c1` showed a Specific binding [2] of 88.1%.
Molecule `CCC(=O)[C@@H]1C2CCC(C[C@@H]1OC(=O)c1ccccc1)N2C` (stereo not given in full) has a Ki [1] of 309 nM.
`COC(=O)CC[C@@H]1C2CCC(C[C@@H]1c1ccccc1)N2C` (stereo not given in full) showed a Ki [1] of 22.9 nM.
`CC[C@H]1CC2[C@@H](CC(=O)OC)[C@@H](Cc3ccccc3)CC1N2C` (stereo not given in full) showed a Ki [1] of 309 nM.
`COC(=O)CCCC[C@@H]1C2CCC(C[C@@H]1c1ccccc1)N2C` (stereo not given in full) showed a Ki [1] of 30.2 nM.
`COc1ccc2c(c1)CN(C)CC2c1ccc(Cl)c(Cl)c1` (stereo not given) [DICLOFENSINE] showed a Ki [1] of 7.08 nM.
In the case of `O=C(OCCN1CCOCC1)C1(c2ccccc2)CCCCC1`, the Ki [1] is reported as 5370 nM.
`CCCC[C@H]1CC2[C@@H](CC(=O)OC)[C@@H](Cc3ccccc3)CC1N2C` (stereo not given in full) gave a Ki [1] of 8510 nM.
`CCC[C@H]1CC2[C@@H](CC(=O)OC)[C@@H](Cc3ccccc3)CC1N2C` (stereo not given in full) was tested, and the Ki [1] was 4170 nM.
Work on `COC(=O)[C@@H]1C2CC[C@H](C[C@@H]1c1ccc(I)cc1)N2C` yielded a Ki [1] of 2.09 nM.
`COC(=O)C[C@@H]1C2C[C@H](C)C(C[C@@H]1Cc1ccccc1)N2C` (stereo not given in full) showed a Ki [1] of 214 nM.
In the case of `CCOC(=O)N1CCN(Cc2c[nH]c3ccccc23)CC1`, the Specific binding [2] is reported as 88.5%.
Molecule `COC(=O)/C=C/[C@@H]1C2CCC(C[C@@H]1c1ccccc1)N2C` (stereo not given in full) has a Ki [1] of 21.9 nM.
`COc1ccccc1OC(CCN)c1ccccc1` (stereo not given) was tested, and the Ki [1] was 562 nM.
Molecule `CCCCN(CCCC)CCC(=O)c1cc(-c2ccccc2)oc1-c1ccccc1` has a Specific binding [2] of 93.4%.
`c1ccc(C(CN2CCCCC2)OCc2cccs2)cc1` (stereo not given) gave a Specific binding [2] of 42.1%.
Work on `CN(C)C/C=C(\c1cccnc1)c1cccc(Br)c1` yielded a Ki [1] of 11200 nM.
In the case of `C[C@@H]1CN(CCCn2c3ccccc3c3ccccc32)C[C@H](C)N1` [RIMCAZOLE], the Ki [1] is reported as 105 nM.
`Clc1ccc(C2NCCNCc3ccccc32)cc1` (stereo not given) showed a Specific binding [2] of 54.3%.
`O=C1N2CCNc3ccccc3C(c3ccccc3)N1CC2` (stereo not given) was tested, and the Specific binding [2] was 55.8%.
`CC(NC(C)(C)C)C(=O)c1cccc(Cl)c1` (stereo not given) [BUPROPION] was tested, and the Ki [1] was 372 nM.
